Test [1] relates to Tyrosine-protein kinase ABL1 (Homo sapiens), P00519 [Y253F]. Description: Binding affinity to human phosphorylated ABL1 Y253F mutant (S229 to K512 residues) expressed in mammalian expression system assessed as residual binding level at 1 uM by Kinomescan method relative to control. The essentials:
(§1)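 Single-concentration (1 μM) competition-binding screen run by KINOMEscan against a panel of 468 purified kinases and mutants. The read-out is the relative binding activity of the test compound to each kinase.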

Test [2] concerns ALK tyrosine kinase receptor (Homo sapiens), Q9UM73 [L1196M]. Description: Binding affinity to wild-type human partial length ALK L1196M mutant (I1088 to E1409 residues) expressed in mammalian expression system assessed as residual binding level at 1 uM by Kinomescan method relative to control. The essentials:
(§2)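 Single-concentration KINOMEscan (DiscoverX) binding screen at 1 μM against a panel of 468 purified kinases and mutants. The read-out is binding relative to control.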

For test [3], the target named is Cyclin-dependent kinase-like 3 (Homo sapiens) (UniProt Q8IVW4). Description: Binding affinity to wild-type human partial length CDKL3 (M1 to D327 residues) expressed in bacterial expression system assessed as residual binding level at 1 uM by Kinomescan method relative to control. In short, it runs like this: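 Kinome-wide competition binding screen against a panel of 468 purified kinases/mutants, with the test compound at a single concentration of 1 μM. Read-out is the relative binding activity of each kinase in the presence of compound.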
Cyclin-dependent kinase-like 3 (Homo sapiens), sequence (Q8IVW4 whole entry, looked up, the tested form may be a part): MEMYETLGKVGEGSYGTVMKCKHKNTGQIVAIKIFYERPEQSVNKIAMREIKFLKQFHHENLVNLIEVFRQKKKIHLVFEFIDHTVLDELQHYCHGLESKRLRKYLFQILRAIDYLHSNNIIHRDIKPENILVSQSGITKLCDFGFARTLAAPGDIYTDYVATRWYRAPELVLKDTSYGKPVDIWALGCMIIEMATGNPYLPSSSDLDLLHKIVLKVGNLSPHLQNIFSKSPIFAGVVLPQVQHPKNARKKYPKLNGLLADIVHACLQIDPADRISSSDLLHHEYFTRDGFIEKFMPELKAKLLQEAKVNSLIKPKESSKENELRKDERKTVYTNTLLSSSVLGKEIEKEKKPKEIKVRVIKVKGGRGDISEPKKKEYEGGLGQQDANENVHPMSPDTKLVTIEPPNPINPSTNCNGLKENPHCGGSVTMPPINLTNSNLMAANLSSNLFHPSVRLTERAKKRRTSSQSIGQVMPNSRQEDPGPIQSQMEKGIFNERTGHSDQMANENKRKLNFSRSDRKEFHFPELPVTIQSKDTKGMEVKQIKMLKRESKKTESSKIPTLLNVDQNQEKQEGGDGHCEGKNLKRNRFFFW

Test [4] concerns the target Macrophage colony-stimulating factor 1 receptor (Homo sapiens) (UniProt P07333). Description: Binding affinity to wild-type human partial length CSF1R (I564 to S939 residues) expressed in bacterial expression system assessed as residual binding level at 1 uM by Kinomescan method relative to control.
Test [5] has as its target Fibroblast growth factor receptor 1 (Homo sapiens) (UniProt P11362). As to the kind of experiment: Binding affinity to wild-type human partial length FGFR1 (P357 to V669 residues) expressed in bacterial expression system assessed as residual binding level at 1 uM by Kinomescan method relative to control.
Test [6] deals with Rhodopsin kinase GRK7 (Homo sapiens) (UniProt Q8WTQ7). Description: Binding affinity to wild-type human full length GRK7 (M1 to L553 residues) expressed in mammalian expression system assessed as residual binding level at 1 uM by Kinomescan method relative to control. The essentials:
as §1

In test [7] the target is Insulin receptor (Homo sapiens) (UniProt P06213). Description: Binding affinity to wild-type human partial length INSR (P997 to E1318 residues) expressed in mammalian expression system assessed as residual binding level at 1 uM by Kinomescan method relative to control.
The target of test [8] is Tyrosine-protein kinase ITK/TSK (Homo sapiens) (UniProt Q08881). As to the kind of experiment: Binding affinity to wild-type human partial length ITK (R335 to L620 residues) expressed in bacterial expression system assessed as residual binding level at 1 uM by Kinomescan method relative to control.
Tyrosine-protein kinase ITK/TSK (Homo sapiens), sequence (Q08881 whole entry, the tested form may be a part): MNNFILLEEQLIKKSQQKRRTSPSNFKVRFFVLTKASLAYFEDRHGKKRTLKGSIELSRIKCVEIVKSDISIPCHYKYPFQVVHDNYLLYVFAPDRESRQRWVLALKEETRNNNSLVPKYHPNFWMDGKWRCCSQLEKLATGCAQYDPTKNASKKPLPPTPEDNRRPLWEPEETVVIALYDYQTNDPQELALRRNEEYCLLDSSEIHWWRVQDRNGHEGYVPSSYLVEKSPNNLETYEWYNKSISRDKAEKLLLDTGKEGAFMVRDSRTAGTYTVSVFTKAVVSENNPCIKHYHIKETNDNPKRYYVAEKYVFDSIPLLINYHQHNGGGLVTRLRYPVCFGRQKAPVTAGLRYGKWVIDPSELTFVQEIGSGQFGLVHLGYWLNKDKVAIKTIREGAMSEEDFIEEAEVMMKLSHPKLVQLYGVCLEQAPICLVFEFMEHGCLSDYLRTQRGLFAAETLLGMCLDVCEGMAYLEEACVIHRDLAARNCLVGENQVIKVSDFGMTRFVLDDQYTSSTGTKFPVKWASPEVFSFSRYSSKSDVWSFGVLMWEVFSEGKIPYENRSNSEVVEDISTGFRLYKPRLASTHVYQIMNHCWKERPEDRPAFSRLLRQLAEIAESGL
In test [9] the target is Dual specificity mitogen-activated protein kinase kinase 4 (Homo sapiens) (UniProt P45985). As to the kind of experiment: Binding affinity to wild-type human partial length MEK4 (S84 to D399 residues) expressed in mammalian expression system assessed as residual binding level at 1 uM by Kinomescan method relative to control.
The target in test [10] is Dual specificity mitogen-activated protein kinase kinase 6 (Homo sapiens) (UniProt P52564). Description: Binding affinity to wild-type human partial length MEK6 (K36 to D334 residues) expressed in bacterial expression system assessed as residual binding level at 1 uM by Kinomescan method relative to control.
In test [11] the target is Dual specificity mitogen-activated protein kinase kinase 7 (Homo sapiens) (UniProt O14733). As to the kind of experiment: Binding affinity to wild-type human full length MKK7 (M1 to R419 residues) expressed in mammalian expression system assessed as residual binding level at 1 uM by Kinomescan method relative to control. The essentials: as §2
Test [12] concerns the target MAP kinase-interacting serine/threonine-protein kinase 2 (Homo sapiens) (UniProt Q9HBH9). As to the kind of experiment: Binding affinity to wild-type human partial length MKNK2 (G63 to S388 residues) expressed in mammalian expression system assessed as residual binding level at 1 uM by Kinomescan method relative to control.
In test [13] the target is Serine/threonine-protein kinase 38 (Homo sapiens) (UniProt Q15208). As to the kind of experiment: Binding affinity to wild-type human partial length NDR1 (N33 to E449 residues) expressed in mammalian expression system assessed as residual binding level at 1 uM by Kinomescan method relative to control.
For test [14], the target named is Cyclin-dependent kinase 14 (Homo sapiens) (UniProt O94921). As to the kind of experiment: Binding affinity to wild-type human full length PFTK1 (M1 to H451 residues) expressed in bacterial expression system assessed as residual binding level at 1 uM by Kinomescan method relative to control. In short, it runs like this: as §2
For test [15], the system named is Phosphatidylinositol 4,5-bisphosphate 3-kinase catalytic subunit alpha isoform (Homo sapiens), P42336 [C420R]. Description: Binding affinity to human partial length PIK3CA C420R mutant (R108 to N1068 residues) expressed in mammalian expression system assessed as residual binding level at 1 uM by Kinomescan method relative to control. The essentials:
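Kinome-wide single-concentration binding screen (KINOMEscan) at 1 μM against a panel of 468 purified kinases and mutants. Read-out is relative binding of each kinase compared with control. Selectivity across the panel was summarised as an S(10) score.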

The target in test [16] is Serine/threonine-protein kinase N2 (Homo sapiens) (UniProt Q16513). Description: Binding affinity to wild-type human partial length PKN2 (E634 to C984 residues) expressed in bacterial expression system assessed as residual binding level at 1 uM by Kinomescan method relative to control.
Serine/threonine-protein kinase N2 (Homo sapiens), sequence (Q16513 whole entry, looked up, the tested form may be a part): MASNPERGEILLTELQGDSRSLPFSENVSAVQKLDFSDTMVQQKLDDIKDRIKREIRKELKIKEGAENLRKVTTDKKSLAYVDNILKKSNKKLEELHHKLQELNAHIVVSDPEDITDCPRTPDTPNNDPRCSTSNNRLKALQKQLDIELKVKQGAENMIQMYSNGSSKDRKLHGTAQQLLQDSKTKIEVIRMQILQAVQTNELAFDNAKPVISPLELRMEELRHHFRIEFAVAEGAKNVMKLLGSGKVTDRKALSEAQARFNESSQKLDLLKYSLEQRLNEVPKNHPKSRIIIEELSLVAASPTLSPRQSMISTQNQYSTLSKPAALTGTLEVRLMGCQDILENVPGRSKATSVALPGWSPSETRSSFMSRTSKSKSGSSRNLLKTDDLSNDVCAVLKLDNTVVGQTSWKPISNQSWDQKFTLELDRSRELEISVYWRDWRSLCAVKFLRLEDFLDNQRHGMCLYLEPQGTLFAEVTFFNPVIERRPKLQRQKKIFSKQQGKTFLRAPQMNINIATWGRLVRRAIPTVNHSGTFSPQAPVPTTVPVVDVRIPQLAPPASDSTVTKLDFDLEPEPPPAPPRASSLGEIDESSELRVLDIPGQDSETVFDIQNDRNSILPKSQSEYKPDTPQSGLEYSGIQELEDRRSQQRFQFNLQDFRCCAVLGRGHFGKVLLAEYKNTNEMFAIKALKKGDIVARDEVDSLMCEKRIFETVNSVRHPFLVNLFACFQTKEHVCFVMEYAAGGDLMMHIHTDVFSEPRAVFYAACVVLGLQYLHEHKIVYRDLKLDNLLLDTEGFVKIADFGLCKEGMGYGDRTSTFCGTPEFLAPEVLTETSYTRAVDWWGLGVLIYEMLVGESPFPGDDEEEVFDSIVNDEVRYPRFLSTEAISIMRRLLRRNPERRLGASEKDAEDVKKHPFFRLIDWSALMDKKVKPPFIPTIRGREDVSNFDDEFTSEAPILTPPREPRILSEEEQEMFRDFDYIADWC
Test [17] concerns the target Serine/threonine-protein kinase Sgk2 (Homo sapiens) (UniProt Q9HBY8). As to the kind of experiment: Binding affinity to wild-type human partial length SGK2 (L54 to C427 residues) expressed in mammalian expression system assessed as residual binding level at 1 uM by Kinomescan method relative to control.
The target of test [18] is TGF-beta receptor type-1 (Homo sapiens) (UniProt P36897). As to the kind of experiment: Binding affinity to wild-type human partial length TGFBR1 (D179 to M503 residues) expressed in bacterial expression system assessed as residual binding level at 1 uM by Kinomescan method relative to control.
Test [19] addresses Tyrosine-protein kinase Yes (Homo sapiens) (UniProt P07947). As to the kind of experiment: Binding affinity to wild-type human partial length YES (T257 to L543 residues) expressed in bacterial expression system assessed as residual binding level at 1 uM by Kinomescan method relative to control.
Test [20] deals with Platelet-derived growth factor receptor alpha (Homo sapiens), P16234 [T674I]. Description: Inhibition of TEL-fused PDGFRalpha T674I mutant (unknown origin) expressed in mouse BA/F3 cells assessed as growth inhibition after 72 hrs by CellTiter-Glo or CCK-8 assay. In kind it is cell-based.
Platelet-derived growth factor receptor alpha (Homo sapiens), P16234 [T674I], sequence (P16234 whole entry T674I, the tested form may be a part): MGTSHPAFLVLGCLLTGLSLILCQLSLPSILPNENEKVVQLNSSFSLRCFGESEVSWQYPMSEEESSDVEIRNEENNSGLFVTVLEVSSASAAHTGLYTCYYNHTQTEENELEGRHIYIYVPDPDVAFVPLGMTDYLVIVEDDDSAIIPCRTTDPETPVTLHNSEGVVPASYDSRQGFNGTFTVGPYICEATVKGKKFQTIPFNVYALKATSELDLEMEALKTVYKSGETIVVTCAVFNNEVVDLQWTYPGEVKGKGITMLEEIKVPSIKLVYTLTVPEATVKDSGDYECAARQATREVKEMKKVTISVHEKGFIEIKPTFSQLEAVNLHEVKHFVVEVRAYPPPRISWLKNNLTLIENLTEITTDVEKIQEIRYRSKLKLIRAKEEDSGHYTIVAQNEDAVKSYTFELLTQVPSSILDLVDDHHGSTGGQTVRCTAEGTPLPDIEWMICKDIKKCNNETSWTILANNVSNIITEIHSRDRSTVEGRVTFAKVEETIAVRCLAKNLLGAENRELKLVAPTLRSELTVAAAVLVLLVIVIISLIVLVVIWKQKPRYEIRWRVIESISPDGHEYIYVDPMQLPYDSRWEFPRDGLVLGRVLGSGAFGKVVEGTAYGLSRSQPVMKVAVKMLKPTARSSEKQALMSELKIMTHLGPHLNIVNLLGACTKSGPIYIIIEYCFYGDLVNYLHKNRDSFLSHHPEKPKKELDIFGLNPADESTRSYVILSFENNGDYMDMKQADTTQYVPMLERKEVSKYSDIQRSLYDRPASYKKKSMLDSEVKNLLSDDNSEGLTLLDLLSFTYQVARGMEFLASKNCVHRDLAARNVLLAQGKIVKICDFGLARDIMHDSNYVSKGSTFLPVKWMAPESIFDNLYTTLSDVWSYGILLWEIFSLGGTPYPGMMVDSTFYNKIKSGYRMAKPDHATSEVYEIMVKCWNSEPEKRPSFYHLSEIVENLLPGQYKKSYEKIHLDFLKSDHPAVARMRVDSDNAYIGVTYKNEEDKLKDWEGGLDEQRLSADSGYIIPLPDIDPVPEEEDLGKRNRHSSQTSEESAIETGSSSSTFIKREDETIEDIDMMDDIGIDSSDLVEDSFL
The target in test [21] is Mitogen-activated protein kinase kinase kinase 12 (DLK/MAP3K12) (Homo sapiens) (UniProt Q12852). As to the kind of experiment: Binding affinity to wild-type human full length DLK (M1 to P859 residues) expressed in mammalian expression system assessed as residual binding level at 1 uM by Kinomescan method relative to control.

The values that follow come from ChEMBL document CHEMBL4229344 (Eur J Med Chem, 2018).

Rhodopsin kinase GRK7 (Homo sapiens), sequence (Q8WTQ7 whole entry, the tested form may be a part): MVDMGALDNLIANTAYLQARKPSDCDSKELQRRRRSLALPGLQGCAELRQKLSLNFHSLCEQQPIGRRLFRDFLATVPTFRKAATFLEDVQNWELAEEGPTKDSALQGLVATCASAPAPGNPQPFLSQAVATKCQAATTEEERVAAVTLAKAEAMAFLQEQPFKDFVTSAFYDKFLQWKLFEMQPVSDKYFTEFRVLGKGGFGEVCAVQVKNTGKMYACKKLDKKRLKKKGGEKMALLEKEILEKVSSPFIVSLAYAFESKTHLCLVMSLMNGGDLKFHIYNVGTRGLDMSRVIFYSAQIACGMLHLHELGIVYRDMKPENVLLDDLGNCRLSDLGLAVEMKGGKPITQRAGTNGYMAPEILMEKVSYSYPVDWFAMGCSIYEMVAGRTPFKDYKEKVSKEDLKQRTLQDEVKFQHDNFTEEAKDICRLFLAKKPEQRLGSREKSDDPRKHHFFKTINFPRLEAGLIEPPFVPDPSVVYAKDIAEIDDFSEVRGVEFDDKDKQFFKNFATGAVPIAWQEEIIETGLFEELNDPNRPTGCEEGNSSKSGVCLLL
Macrophage colony-stimulating factor 1 receptor (Homo sapiens), sequence (P07333 whole entry, the tested form may be a part): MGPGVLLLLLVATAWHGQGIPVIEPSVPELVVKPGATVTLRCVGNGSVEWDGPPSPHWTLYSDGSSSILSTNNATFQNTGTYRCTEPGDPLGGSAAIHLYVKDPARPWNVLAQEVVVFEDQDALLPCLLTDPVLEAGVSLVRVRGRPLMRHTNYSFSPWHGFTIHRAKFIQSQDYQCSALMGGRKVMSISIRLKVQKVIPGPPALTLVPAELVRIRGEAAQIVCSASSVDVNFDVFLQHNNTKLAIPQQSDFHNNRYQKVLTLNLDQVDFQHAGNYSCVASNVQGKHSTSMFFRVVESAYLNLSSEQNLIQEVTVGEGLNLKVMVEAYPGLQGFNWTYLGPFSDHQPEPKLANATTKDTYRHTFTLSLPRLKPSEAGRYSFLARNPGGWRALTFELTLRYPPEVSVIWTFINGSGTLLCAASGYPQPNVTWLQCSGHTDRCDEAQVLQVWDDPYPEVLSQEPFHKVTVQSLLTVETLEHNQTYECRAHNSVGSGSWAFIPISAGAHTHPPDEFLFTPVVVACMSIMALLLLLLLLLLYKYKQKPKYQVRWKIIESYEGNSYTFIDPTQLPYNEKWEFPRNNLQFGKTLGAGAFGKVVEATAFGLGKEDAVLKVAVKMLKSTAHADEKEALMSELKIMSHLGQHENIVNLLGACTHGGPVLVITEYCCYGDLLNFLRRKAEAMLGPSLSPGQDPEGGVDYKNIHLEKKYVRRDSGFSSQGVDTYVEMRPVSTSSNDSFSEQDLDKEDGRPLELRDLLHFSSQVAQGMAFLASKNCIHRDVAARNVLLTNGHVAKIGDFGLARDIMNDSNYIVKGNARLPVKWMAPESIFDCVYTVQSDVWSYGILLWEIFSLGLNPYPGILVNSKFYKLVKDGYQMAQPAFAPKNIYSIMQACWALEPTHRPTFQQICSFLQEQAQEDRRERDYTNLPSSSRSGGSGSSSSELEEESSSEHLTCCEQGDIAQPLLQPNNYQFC

For `Cc1ccc(NC(=O)c2ccc(CN(CCN(C)C)C(=O)c3cccnc3)cc2)cc1Nc1nccc(-c2cccnc2)n1`, the Activity in test [1] is 90%; in test [2] it was 100%; in [3], 91%; in [4] it was 10%; in test [5], 98%; in test [6], 100%. In addition, the Activity in test [7], in test [8], in [9], in test [10], in [11] and in test [12] was 100% throughout. In addition, the Activity in test [13] is 71%; in [14], 90%; in test [15], 93%; in test [16] it was 96%; in test [17], 100%; in test [18], 100%. The results for the Activity in test [19] and in [21] were 100% and 93%, respectively. In [20], the GI50 (in general, the concentration giving 50% growth inhibition) is over 10 µM.
